ChEMBL document CHEMBL4177768, “Synthesis and Biological Evaluation of Derivatives of Indoline as Highly Potent Antioxidant and Anti-inflammatory Agents” (J Med Chem, 2018)
Active and inactive are the calls of the source. The calls are words filed in the database; no cut-off is given here.

How the values were obtained:
[1] = Cytotoxicity against mouse RAW264.7 cells assessed as cell viability at 10^-9 M after 24 hrs by MTT assay relative to control; type: cell-based; settings: read-out: Activity
Summary of the method: (§1)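 RAW 264.7 cells, seeded at 1×10^4 cells/mL and incubated 24 h, were exposed to compound from 1 pM to 100 nM. Viability was read by MTT (final 0.5 mg/mL, 1 h at 37 °C), with formazan dissolved in DMSO and OD at 570 nm. Results are compared with medium-only cells.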

RAW264.7 [2] = test: Cytoprotective activity against H2O2-induced oxidative stress in mouse RAW264.7 cells assessed as cell viability at 1 pM incubated for 2 hrs prior to H2O2 addition measured after 24 hrs by MTT assay (reference value: 68 to 72.8%); type: functional; settings: read-out: Activity
[3] = Cytotoxicity against mouse RAW264.7 cells assessed as cell viability at 10^-11 M after 24 hrs by MTT assay relative to control; type: cell-based; settings: read-out: Activity; summary of the method: as §1
[4] = Cytotoxicity against mouse RAW264.7 cells assessed as cell viability at 10^-7 M after 24 hrs by MTT assay relative to control; type: cell-based; settings: read-out: Activity; summary of the method: as §1
RAW264.7 [5] = test: Antiinflammatory activity in mouse RAW264.7 cells assessed as reduction in LPS-induced nitric oxide production at 1 pM to 100 nM incubated for 2 hrs prior to LPS challenge measured after 24 hrs by Griess assay; type: functional, cell-based
Summary of the method: (§2)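 RAW 264.7 macrophages were plated at 1×10^5 per well, grown overnight and washed with PBS. Compounds in water (final 1 pM-100 nM, medium with 2% FCS) were added 2 h at 37 °C before E. coli 0111:B4 LPS, 2.5 µg/mL. TNF-α was sampled at 8 h; IL-6 and nitrite (Griess) at 24 h. ELISA was used for cytokines. Values are % of the LPS + medium value in each experiment. Budesonide was the reference. 2-3 experiments, 6 wells per concentration.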

[6] = Cytotoxicity against mouse RAW264.7 cells assessed as cell viability at 10^-8 M after 24 hrs by MTT assay relative to control; type: cell-based; settings: read-out: Activity; summary of the method: as §1
[7] = Cytotoxicity against mouse RAW264.7 cells assessed as cell viability at 10^-10 M after 24 hrs by MTT assay relative to control; type: cell-based; settings: read-out: Activity; summary of the method: as §1
[8] = Cytotoxicity against mouse RAW264.7 cells assessed as cell viability at 10^-12 M after 24 hrs by MTT assay relative to control; type: cell-based; settings: read-out: Activity; summary of the method: as §1
RAW264.7 [9] = test: Antiinflammatory activity in mouse RAW264.7 cells assessed as reduction in LPS-induced IL6 production at 1 pM to 100 nM incubated for 2 hrs prior to LPS challenge measured after 24 hrs by ELISA; type: functional, cell-based; summary of the method: as §2
RAW264.7 [10] = test: Antiinflammatory activity in mouse RAW264.7 cells assessed as reduction in LPS-induced TNF-alpha production at 1 pM to 100 nM incubated for 2 hrs prior to LPS challenge measured after 8 hrs by ELISA; type: functional, cell-based; summary of the method: as §2
RAW264.7 [11] = test: Cytoprotective activity against H2O2-induced oxidative stress in mouse RAW264.7 cells assessed as cell viability at 10 nM incubated for 2 hrs prior to H2O2 addition measured after 24 hrs by MTT assay (reference value: 68 to 72.8%); type: functional; settings: read-out: Activity
RAW264.7 [12] = test: Antiinflammatory activity in mouse RAW264.7 cells assessed as reduction in LPS-induced IL-6 production at 1 nM incubated for 2 hrs prior to LPS challenge measured after 24 hrs by ELISA; type: functional; set-up: scale not given: the % may be the effect or the level left; summary of the method: as §2
RAW264.7 [13] = test: Antiinflammatory activity in mouse RAW264.7 cells assessed as reduction in LPS-induced nitric oxide production at 1 nM incubated for 2 hrs prior to LPS challenge measured after 24 hrs by Griess assay; type: functional; set-up: scale not given: the % may be the effect or the level left; summary of the method: as §2
RAW264.7 [14] = test: Antiinflammatory activity in mouse RAW264.7 cells assessed as reduction in LPS-induced TNF-alpha production at 1 nM incubated for 2 hrs prior to LPS challenge measured after 8 hrs by ELISA; type: functional; set-up: scale not given: the % may be the effect or the level left; summary of the method: as §2
RAW264.7 [15] = test: Cytoprotective activity against H2O2-induced oxidative stress in mouse RAW264.7 cells assessed as cell viability at 100 nM incubated for 2 hrs prior to H2O2 addition measured after 24 hrs by MTT assay (reference value: 68 to 72.8%); type: functional; settings: read-out: Activity
RAW264.7 [16] = test: Antiinflammatory activity in mouse RAW264.7 cells assessed as reduction in LPS-induced TNF-alpha production at 100 pM to 100 nM incubated for 2 hrs prior to LPS challenge measured after 8 hrs by ELISA; type: functional, cell-based; summary of the method: as §2
RAW264.7 [17] = test: Antiinflammatory activity in mouse RAW264.7 cells assessed as reduction in LPS-induced IL-6 production at 100 pM to 100 nM incubated for 2 hrs prior to LPS challenge measured after 24 hrs by ELISA; type: functional, cell-based; summary of the method: as §2

Row | Structure (SMILES) | Activity (RAW264.7 [5]) | Activity (RAW264.7 [9]) | Activity (RAW264.7 [10]) | viability at 0.01 µM (RAW264.7 [11]) [%] | other results
1 | CC(C)NC(=O)CCN1CCc2cc(Cl)ccc21 | inactive | inactive | inactive | – | viability at 24 h, 0.001 µM [1]: 97.9%; viability at 1 pM (RAW264.7 [2]): 95.7%; viability at 24 h, 1e-05 µM [3]: 96.3%; viability at 24 h, 0.1 µM [4]: 103%; viability at 24 h, 0.01 µM [6]: 104%; viability at 24 h, 0.0001 µM [7]: 98.2%; viability at 24 h, 1e-06 µM [8]: 95.6%
2 | COC(=O)CCN1CCc2ccc(C)cc21 | inactive | inactive | inactive | 87.2 | –
3 | COc1ccc2c(c1)CCN2CCCNC(C)C.Cl.Cl | Dose-dependent effect | – | Dose-dependent effect | 87.1 | Activity (RAW264.7 [12]): 50%; Activity (RAW264.7 [13]): 50%; Activity (RAW264.7 [14]): 50%
4 | COc1ccc2c(c1)CCN2CCC(=O)O | inactive | inactive | inactive | – | viability at 0.1 µM (RAW264.7 [15]): 87.1%
5 | CC(C)NC(=O)CCN1CCc2ccc(F)cc21 | inactive | inactive | inactive | – | viability at 0.1 µM (RAW264.7 [15]): 86.9%
6 | CC(C)NCCCN1CCc2cccc(O)c21.Cc1ccc(S(C)(=O)=O)cc1.Cc1ccc(S(C)(=O)=O)cc1 | – | – | – | – | Activity (RAW264.7 [16]): inactive; Activity (RAW264.7 [17]): inactive
7 | c1ccc2c(c1)CCN2 [INDOLINE] | – | – | – | 90.4 | –
